Hits are enriched below; roughly 3.1% of the tested compounds scored in any of these assays.
PP1 counter: blocks human PP1-alpha phosphatase, a PP5 counter-screen; P62136; purified PP1alpha, OMFP fluorescence; inhibition, % at 6.7 µM; 0.9% of 320,000 active; AID 2235;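 active = inhibition above the mean inhibition of all tested compounds plus 3 SD, computed separately for each screening campaign, cut at about 15% in these data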
NadD inh: NadD (S. aureus) enzyme inhibition | purified NadD enzyme, colorimetric absorbance read-out | inhibition, % at 20 µM | 0.78% of 360,000 active | AID 602399; in the data active = inhibition above about 26%
Myeloid diff 2: compounds promoting myeloid differentiation; ER-HoxA9 myeloid progenitors, lysozyme-GFP differentiation, flow cytometry; calls only at 10 µM; 1% of 360,000 active;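 active = normalized GFP-positive differentiation at or above the plate's own cutoff, the solvent-only control mean plus 3 SD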;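 note: cells exposed to compound for four days before flow analysis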
CTSL1 counter: counter-screen for PFM18AAP inhibitors: inhibitors of F. hepatica cathepsin L1; recombinant F. hepatica cathepsin L1, Z-Leu-Arg-MCA fluorescence; inhibition, % at 5.96 µM; 0.49% of 300,000 active; AID 1906;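 active = inhibition above the mean of all tested compounds plus 3 SD, set per screening campaign, cut at about 17% in these data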;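 note: 0% = plate median of test compound wells and 100% = 1 µM Z-Phe-Ala-diazomethylketone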
PP5 inh: inhibitors of human protein phosphatase 5 (PP5); purified PP5c, OMFP substrate fluorescence; inhibition, % at 6.7 µM; 0.18% of 320,000 active; AID 1987;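 active = inhibition above the campaign's mean inhibition across all tested compounds plus 3 SD, cut at about 9.5% in these data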;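 note: 0% = DMSO only and 100% = 100 µM cantharidin control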
Target sequence (P53041 whole entry, looked up): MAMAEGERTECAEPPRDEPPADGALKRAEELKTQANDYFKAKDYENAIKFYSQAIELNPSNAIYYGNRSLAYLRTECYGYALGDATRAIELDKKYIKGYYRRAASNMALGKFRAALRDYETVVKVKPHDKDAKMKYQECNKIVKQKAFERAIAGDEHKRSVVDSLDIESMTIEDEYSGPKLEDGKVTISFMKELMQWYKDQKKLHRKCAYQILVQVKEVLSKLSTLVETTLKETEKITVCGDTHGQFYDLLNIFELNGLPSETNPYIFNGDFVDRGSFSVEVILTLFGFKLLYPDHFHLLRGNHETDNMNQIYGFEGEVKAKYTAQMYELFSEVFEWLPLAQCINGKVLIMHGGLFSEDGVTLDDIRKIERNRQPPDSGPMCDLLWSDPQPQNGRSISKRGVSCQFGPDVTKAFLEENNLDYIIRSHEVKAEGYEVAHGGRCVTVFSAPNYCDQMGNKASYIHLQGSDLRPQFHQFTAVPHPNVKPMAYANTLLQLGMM
HCV core dimer: blocks dimerization of HCV core protein | TR-FRET GST/Flag-core106 dimerization, 1536-well | inhibition, % at 5 µM | 0.33% of 300,000 active | AID 1899;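 active = inhibition above the mean of all tested compounds plus 3 SD, set per screening campaign, cut at about 45% in these data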
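Assay system: Tagged HCV core106 pair (GST and Flag) | Buffer or medium: KF-containing HEPES buffer, pH 7.45, DTT, CHAPS, BSA | Also added: Eu donor and XL665 acceptor anti-tag antibodies | Dosing: One concentration, 5 µM, in 0.5% DMSO | Timing: 4 h at 22.5 °C | Technique: TR-FRET 671 and 617 nm emission | Repeats: Singlicate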
* = called active by the depositor; i = inactive; ? = inconclusive; . = not tested or not shown; + = active, no number.

SMILES	PP1 counter	NadD inh	Myeloid diff 2	CTSL1 counter	PP5 inh	HCV core dimer
CSc1nnc(-c2ccco2)c(-c2ccco2)n1	4.6	3.7	i	53.0*	2.8	15.7
O=C(Cn1c(=O)n(Cc2ccco2)c(=O)c2c3c(sc21)CCCC3)Nc1ccccc1	-1.4	20.7	i	-4.1	-4.7	47.9*
Cc1nn(C)c(Oc2ccccc2)c1CCNC(=O)CCl	-2.5	2.0	i	27.5*	-2.6	-1.5
Cc1ccccc1N=Nc1ccc(O)c2ncccc12	4.0	32.7*	?	10.1	1.0	-4.5
COc1ccc(OC)c(Nc2nc(N)nc(-c3cc4ccccc4o3)n2)c1	15.7*	1.8	i	4.4	0.3	3.1
COC(=O)c1ccc(CSc2ccccc2NC(=S)Nc2cccc(C(F)(F)F)c2)o1	.	-4.1	i	.	.	.
Oc1ccc(CNc2ccc(F)cc2)c2cccnc12	4.8	9.6	+	-4.1	2.1	-6.5
N#CC1(NC(=O)COC(=O)c2cc([N+](=O)[O-])ccc2N2CCCC2)CCCCC1	-3.5	-4.2	i	17.5*	-0.2	3.0
CC(C)(C)C(=O)N1CCN(c2nc3ccccc3s2)CC1	-3.2	2.5	i	-1.8	2.3	3.9
Cc1ccc(-n2c(C)cc(/C=N/NC(N)=S)c2C)cc1	1.8	14.2	i	30.8*	-0.3	10.7
COC(=O)[C@]12CCCCC=C1N(Cc1ccc3c(c1)OCO3)C(=O)[C@H](CC(=O)N1CCCCC1)C2	.	.	i	.	.	.
Cc1cc(C)c(C)c(OCCOCCNCc2ccccc2)c1	1.0	-2.0	i	-0.4	-0.2	-2.2
CCCn1c(C(C)Nc2nc(-c3ccc(Cl)c([N+](=O)[O-])c3)cs2)nc2ccccc21 (centres undefined)	5.8	19.5	i	-1.9	4.7	16.7
COc1nc(-c2ccccc2)cc(-c2ccc3c(c2)OCO3)c1C#N	-4.2	-3.8	+	3.5	-2.0	8.9
N#CCCN(Cc1cccnc1)CN1C(=O)c2ccccc2C1=O	.	1.8	i	.	.	.
N#CC1(NC(=O)COC(=O)c2cc(O)c3ccccc3c2O)CCCCC1	-2.2	15.1	+	5.3	1.4	2.8
CC1=C/C(=N\OC(=O)/C=C/c2ccccc2)C(C)=CC1=O	0.0	2.3	+	-4.8	-2.5	-3.7
CCC(=O)C1CCCN(C(=O)CCc2nnc(C3(c4ccc(Cl)cc4)CCC3)o2)C1 (centres undefined)	4.4	0.3	i	6.5	-1.9	-0.5
O=C(Nc1cccnc1)c1ccc([N+](=O)[O-])o1	-2.9	-7.8	.	9.2	-6.5	-6.5
O=C(CSc1nnc(-c2ccco2)c(-c2ccco2)n1)Nc1ccccc1	4.1	14.6	i	16.4	0.8	50.8*
CCOC(=O)c1cn(C2CC2)c2c(F)c(F)c(F)cc2c1=O	7.5	2.8	i	-2.7	0.1	0.1
O=c1c2cc(Br)ccc2nc(-c2ccc(Cl)cc2)n1O	0.0	-4.1	i	-1.6	-1.3	-5.0
CC#CCN(Cc1ccco1)C(=O)C1CCC(=O)N(CCc2cccc(F)c2)C1 (centres undefined)	.	1.4	i	.	.	.
Cc1ccc(NC(=O)C2CCCO2)c(Br)c1 (centres undefined)	-6.4	0.3	i	-3.1	-2.0	1.9
CCOC(=O)c1oc2ccc(S(=O)(=O)n3nc(-c4ccccc4)cc3N)cc2c1C	2.8	3.0	+	5.2	2.0	11.6
O=c1[nH]cc(S(=O)(=O)N2CCN(c3ccccc3F)CC2)c(=O)[nH]1	.	-5.0	i	.	.	.
C=CCn1c(SCC(=O)Nc2nccs2)nnc1-c1cc2cccc(OC)c2o1	16.7*	-3.5	i	-0.5	5.1	2.4
CC(C)(C)OC(=O)C[C@@H]1C/C=C\C[C@@H](CC(=O)N[C@@H](CO)Cc2ccccc2)C(=O)NC[C@@H](c2ccccc2)OC1=O	.	0.6	i	.	.	.

Screens: PubChem BioAssay, several laboratories
